CHOP inhibitor: inhibitors of CHOP promoter induction, primary screen, cell-based, unfolded protein response, luciferase reporter; CHO-K1 CHOP-promoter luciferase, tunicamycin-induced, 15-18 h; hit rate 3.8% among 220,000; inhibition, % at 10 µM;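 active = compounds that reduced the stress-induced luciferase reporter signal by more than about 70% of percent inhibition, limit read from the data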;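 note: 0% = tunicamycin plus vehicle and 100% = wells without tunicamycin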
NOD2 RIPK2 PPI: NOD2-RIPK2 binding disruptors in cells, primary screen, fluorescence, CHO cells, BLA complementation; inhibition, % at 4.98 µM; hit rate 0.38% among 360,000; CCF4 ratio; Receptor-interacting serine/threonine-protein kinase 2 (Homo sapiens), O43353; AID 624267, 2012; in the data active = inhibition above about 21%;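 note: 0% = vehicle only and 100% = reference blocker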
UPR CHOP act: activators of apoptotic CHOP UPR arm, primary screen, cell-based, CHO-CHOP luciferase reporter, luminescence, uHTS; hit rate 0.34% among 330,000; UPR activation; percent of tunicamycin response over DMSO baseline; activation, % at 10 µM;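 active = at 10 µM dose, activation of 40% or more, normalized to positive control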;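 note: 100% = tunicamycin at 10 µg/mL and 0% = DMSO alone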
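Dosing – one dose, 10 µM in 0.5% DMSO · System – CHO-CHOP cells, stable luciferase reporter of PERK-eIF2a-CHOP signalling · Input – 500 cells/well · Control set – tunicamycin 10 µg/mL final as positive, DMSO-only wells as negative · Timing – 6 h compound treatment, 37 °C · Measure – % activation vs tunicamycin · Technique – luminescence read with Steady-Glo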
UPR XBP1 act: activators of adaptive XBP1 UPR arm, primary screen, cell-based, CHO-XBP1 luciferase reporter, luminescence, uHTS | hit rate 0.33% among 330,000 | AID 463104, 2010 | IRE1-XBP1 UPR activation; percent of tunicamycin response, DMSO as zero | activation, % at 20 µM;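 active = versus positive control, 20 µM dose yields 30% or more activation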;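 note: 100% = tunicamycin at 10 µg/mL and 0% = DMSO only wells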
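Material: CHO-XBP1 cells stably carrying IRE1-XBP1-driven luciferase reporter / Amount: 1000 cells per well / Compound: 20 µM, 1% DMSO / Times: 6 h treatment, 37 °C / Detection: luciferase luminescence / Measure: % activation of reporter signal versus tunicamycin and DMSO controls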
TLR4-MyD88 BLA: inhibitors of TLR4-MyD88 association in cells, primary screen, cell-based, HeLa CL3-4, BLA complementation, FRET ratio; inhibition, % at 8.4 µM; Toll-like receptor 4 (Homo sapiens) + Myeloid differentiation primary response protein …; hit rate 0.18% among 200,000; HeLa CL3-4 TLR4/MyD88 BLA complementation; AID 861, 2007; in the data active = inhibition above about 25%;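 note: 0% = vehicle and 100% = reference inhibitor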
Target sequence (O00206 whole entry, looked up): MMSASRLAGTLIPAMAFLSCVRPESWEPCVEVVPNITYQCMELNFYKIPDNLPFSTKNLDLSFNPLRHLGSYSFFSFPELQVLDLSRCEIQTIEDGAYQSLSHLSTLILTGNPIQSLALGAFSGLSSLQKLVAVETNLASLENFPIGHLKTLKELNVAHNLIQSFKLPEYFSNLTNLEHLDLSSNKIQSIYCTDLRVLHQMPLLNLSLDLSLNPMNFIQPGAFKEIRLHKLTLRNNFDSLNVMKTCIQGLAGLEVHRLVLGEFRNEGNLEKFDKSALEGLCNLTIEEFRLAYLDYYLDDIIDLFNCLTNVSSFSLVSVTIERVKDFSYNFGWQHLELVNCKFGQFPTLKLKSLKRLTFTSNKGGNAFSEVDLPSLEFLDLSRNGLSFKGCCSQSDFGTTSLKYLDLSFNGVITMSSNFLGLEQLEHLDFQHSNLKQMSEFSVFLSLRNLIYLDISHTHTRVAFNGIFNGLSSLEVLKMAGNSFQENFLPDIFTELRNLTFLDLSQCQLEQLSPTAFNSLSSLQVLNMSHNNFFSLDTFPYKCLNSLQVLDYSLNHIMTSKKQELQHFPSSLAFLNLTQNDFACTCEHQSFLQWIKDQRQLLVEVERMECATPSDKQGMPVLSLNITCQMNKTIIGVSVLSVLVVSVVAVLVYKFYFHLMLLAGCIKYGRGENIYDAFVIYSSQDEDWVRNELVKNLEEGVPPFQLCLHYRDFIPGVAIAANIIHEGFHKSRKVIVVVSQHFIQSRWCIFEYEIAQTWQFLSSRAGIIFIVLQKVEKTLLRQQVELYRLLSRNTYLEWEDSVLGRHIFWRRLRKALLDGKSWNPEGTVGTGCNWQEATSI
Target sequence (Q99836 whole entry, looked up): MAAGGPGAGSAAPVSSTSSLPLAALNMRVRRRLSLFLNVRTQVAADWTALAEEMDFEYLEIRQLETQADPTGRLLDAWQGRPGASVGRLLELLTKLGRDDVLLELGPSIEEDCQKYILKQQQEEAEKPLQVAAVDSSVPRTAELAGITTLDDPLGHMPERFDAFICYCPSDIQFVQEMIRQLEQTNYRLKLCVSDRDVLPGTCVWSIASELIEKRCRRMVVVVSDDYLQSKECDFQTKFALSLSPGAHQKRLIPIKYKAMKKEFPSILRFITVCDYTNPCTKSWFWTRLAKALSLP
TLR9-MyD88 inh: inhibitors of TLR9-MyD88 association in cells, primary screen, cell-based, CHO, BLA complementation, fluorescence; AID 504734, 2011; hit rate 0.21% among 340,000; CCF4 FRET ratio; inhibition, % at 4.98 µM;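 active = inhibition above the mean over all tested compounds plus 3 SD, cut at about 21% in these data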;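 note: 0% = DMSO only wells and 100% = clavulanate BLA inhibitor control wells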
CHOP inh conf: retest of CHOP induction inhibitors, confirmation, cell-based | inhibition, % at 10 µM | CHO-CHOP promoter luciferase reporter, tunicamycin-induced, luminescence | hit rate 45% among 2,100 | AID 504437, 2011 | shares compounds with CHOP inhibitor;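 active = mean of three repeat readings of reporter signal inhibition above a set limit, cut at about 70% in these data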;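 note: 0% = tunicamycin plus vehicle and 100% = wells lacking tunicamycin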
Active calls of the source: *; nt = no result given. The entries come from a sample that favours hits as a whole.

SMILES	CHOP inhibitor	NOD2 RIPK2 PPI	UPR CHOP act	UPR XBP1 act	TLR4-MyD88 BLA	TLR9-MyD88 inh	CHOP inh conf
OC(CNCCc1ccc(C(F)(F)F)cc1)COc1cccc2ccccc12 (configuration not stated)	108*	1	-4	14	3	5	134*
O=C(c1cc(C2CCCCN2S(=O)(=O)c2cccs2)on1)N1CCOCC1 (configuration not stated)	nt	-2	nt	nt	nt	nt	nt
CC1(C(=O)NS(=O)(=O)C2CC2)CCCN(C(=O)c2ccc(F)c(Cl)c2)C1 (configuration not stated)	nt	-4	nt	nt	nt	nt	nt
O=C(NCc1ccccc1)OC1CC2CC1[C@H]1CCCCN1C2=O (some centres not stated)	nt	-12	nt	nt	nt	nt	nt
Cc1cc(/C(=N/O)C(C)(C)NO)ccc1Cl	102*	-7	0	2	-10	-8	-76
O=C(/C=C/c1ccccc1)NC(NC(=S)Nc1cc(Cl)ccc1Cl)C(Cl)(Cl)Cl (configuration not stated)	56	-11	22	4	6	-4	nt
Cc1nc(C(F)(F)F)ccc1C(=O)N1CCCC1(C)C(=O)NCC(C)C (configuration not stated)	nt	-5	nt	nt	nt	nt	nt
Nc1ncnc(Sc2ncccn2)c1[N+](=O)[O-]	104*	1	nt	nt	-5	-4	45
CC1=CC(=O)C=C(C)C1=NOC(=O)/C=C\c1ccccc1	101*	-9	36	1	3	-6	-90
CCCCCCSc1nsc(NC(=O)CCC)n1	106*	3	4	2	-8	-8	103*
Cc1cc(C(=O)COC(=O)c2ccccc2O)c(C)n1Cc1cccs1	109*	-5	-8	-6	-10	-4	111*
CCCc1cc(C(=O)Cc2ccc(F)cc2)c(O)cc1O	100*	-1	-1	1	-1	4	122*
O=C1CC(c2ccccc2Br)c2cc3c(cc2N1)CCC3 (configuration not stated)	101*	nt	-1	-1	4	nt	41
O=C(Nc1ccc(Oc2ccccc2)cc1)C1CCN(c2c3c(nc4ncnn24)CCC3)CC1	104*	3	7	7	-4	-1	92*
CC(C)Cn1c(=O)[nH]c(=O)c2c(C(F)(F)F)cc(-c3ccccc3)nc21	99*	-7	1	16	nt	4	100*
COc1ccccc1Cc1nc(-c2cccnc2)no1	-12	1	2	6	nt	2	nt
Cc1ccc(CN2C(=O)N/C(=C/c3ccc4c(c3)n(C)c(=O)n4C)C2=O)cc1	106*	nt	0	3	-10	nt	55
CS(=O)(=O)c1ccc2nc(NC(=O)c3ccc(NS(=O)(=O)c4ccc(F)c(F)c4)cc3)sc2c1	7	-14	1	-1	nt	-7	nt
Cc1ccc(Cl)cc1NC(=O)COC(=O)CC1CC2CCC1C2 (configuration not stated)	100*	0	-1	-1	7	6	68
CCN(CCO)c1ncnc2c1sc1nc(C(C)C)c3c(c12)CC(C)(C)OC3	99*	-5	0	13	-5	2	103*
CCCc1nc2oc(C(=O)c3ccccc3)c(N)c2c2c1COC(C)(C)C2	110*	-6	-4	5	14	-9	97*
Cc1cc(NCC(=O)Nc2ccc(C)c(S(=O)(=O)N3CCOCC3)c2)ccc1Br	nt	1	nt	nt	nt	-10	nt
Cc1ccc(CN2C(=O)C(F)(F)Oc3ccc(C)cc32)cc1	nt	-2	nt	nt	nt	nt	nt
Cc1cc(=O)n2c(C(=O)Nc3ccc(C)c(C)c3)c(C(=O)Nc3ccccc3)sc2n1	97*	-7	2	0	3	5	26
Cc1ccc(C(=O)N2C(=S)C(c3ccc(F)cc3)=NC23CCN(C)CC3)cc1	98*	6	6	8	-10	-2	16
SMILES	CHOP inhibitor	NOD2 RIPK2 PPI	UPR CHOP act	UPR XBP1 act	TLR4-MyD88 BLA	TLR9-MyD88 inh	CHOP inh conf
CCCCC(=O)NC(c1ccccc1)c1ccc2cccnc2c1O (configuration not stated)	nt	1	5	2	nt	9	nt
CC1(C)Oc2ccc3ccc(=O)oc3c2/C(=C/Nc2cccc(O)c2)C1=O	106*	-6	1	0	0	nt	1
Cc1cc(/C=N/n2cnnc2)c(C)n1-c1ccc(OCc2ccccc2F)cc1	111*	-4	4	0	-12	-14	103*
CN(Cc1ccccc1)C(=O)c1ncn2c1C(=O)N(C)CC2	nt	-6	nt	nt	nt	-10	nt
CCOC(=O)CN1C(c2ccc(O)cc2)Nc2ccc(Br)cc2C1c1ccccc1 (configuration not stated)	108*	0	3	-1	0	-2	119*
Cc1ccc(-c2nn(-c3ccccc3)cc2CO)cc1	nt	2	7	4	nt	-4	nt
S=c1[nH]nc(COc2ccccc2)n1/N=C/C(Cl)=C/c1ccccc1	103*	-3	-2	1	1	-3	-3
CC(C)C[C@H]1CNC(=O)C(=O)N1C[C@@H]1CCCN1C[C@H](Cc1ccccc1)N1C[C@H](Cc2ccccc2)N(CC2CCCCC2)C(=O)C1=O	nt	-1	nt	nt	nt	nt	nt
CC1(C)CC(C(CCN(Cc2ccccc2)C(=O)c2ccco2)c2ccc(F)cc2)CCO1 (configuration not stated)	101*	4	nt	nt	-15	-6	79*
Cc1ccc(Cn2c(-c3nonc3N)nc3ccccc32)cc1	105*	3	-1	0	-11	-3	19
Cc1ccc(-c2ccc3c(c2)O[C@H](CN(C)C(=O)Nc2ccc(C(F)(F)F)cc2)[C@H](C)CN([C@H](C)CO)S3(=O)=O)cc1	nt	0	nt	nt	nt	nt	nt
CCOc1cc(S(=O)(=O)Nc2ccc(CC)cc2)ccc1Cl	104*	12	0	3	5	0	111*
Cc1ccccc1C(=O)Oc1ccc(-c2csnn2)cc1	-17	0	3	6	nt	8	nt
CCc1cc2cc3c(cc2nc1SCC(=O)Nc1c[nH]c(=O)[nH]c1=O)OCO3	nt	-10	-1	-1	nt	5	nt
CC1(C(=O)NC2CCCCCCC2)CC1(Cl)Cl (configuration not stated)	9	-10	-1	0	3	6	nt
